{
  "source": "ChEMBL document CHEMBL3244241",
  "about": "“Synthesis of cephalotaxine esters and correlation of their structures with antitumor activity” (J Med Chem, 1977)",
  "key": {"[1]": {"test_system": "Mus musculus", "test": "Toxicity in DBA/2 mouse allografted with mouse P388 cells assessed as change in body weight at 5.9 mg/kg/day, ip for 9 days compound administered through water+alcohol vehicle", "assay_type": "organism-based", "set-up": "route intraperitoneal", "details": "in vivo, 216 h"}, "[2]": {"test_system": "Mus musculus", "test": "Toxicity in DBA/2 mouse allografted with mouse P388 cells assessed as change in body weight at 4 mg/kg/day, ip for 9 days compound administered through saline vehicle", "assay_type": "organism-based", "set-up": "route intraperitoneal", "details": "in vivo, 216 h"}, "[3]": {"test_system": "P388", "test": "Antitumor activity against mouse P388 cells allografted in DBA/2 mouse assessed as host survival at 4 mg/kg/day, ip for 9 days compound administered through saline vehicle relative to control", "assay_type": "functional", "details": "route intraperitoneal", "in_short": "(§1)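 P388 lymphocytic leukemia in DBA/2 mice. Dosing was one intraperitoneal injection per day for 9 days in the vehicle stated. […] Duplicate tests were run for some doses.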"}, "[4]": {"test_system": "P388", "test": "Antitumor activity against mouse P388 cells allografted in DBA/2 mouse assessed as host survival at 5.9 mg/kg/day, ip for 9 days compound administered through water+alcohol vehicle relative to control", "assay_type": "functional", "details": "route intraperitoneal", "in_short": "as §1"}, "[5]": {"test_system": "P388", "test": "Antitumor activity against mouse P388 cells allografted in DBA/2 mouse assessed as host survival at 2 mg/kg/day, ip for 9 days compound administered through saline vehicle relative to control", "assay_type": "functional", "details": "route intraperitoneal", "in_short": "as §1"}, "[6]": {"test_system": "Mus musculus", "test": "Toxicity in DBA/2 mouse allografted with mouse P388 cells assessed as change in body weight at 2 mg/kg/day, ip for 9 days compound administered through saline vehicle", "assay_type": "organism-based", "set-up": "route intraperitoneal", "details": "in vivo, 216 h"}, "[7]": {"test_system": "Mus musculus", "test": "Toxicity in DBA/2 mouse allografted with mouse P388 cells at 480 mg/kg/day, ip for 9 days", "assay_type": "organism-based", "set-up": "route intraperitoneal", "details": "in vivo, 216 h", "in_short": "(§2)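 DBA/2 mice bearing P388 lymphocytic leukemia received one intraperitoneal injection per day for 9 days, given in the vehicle named for each test (water/alcohol-based, saline or saline + Tween 80). Toxicity was noted during dosing alongside survival scoring (T/C, treated versus control mean survival time).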"}, "[8]": {"test_system": "Mus musculus", "test": "Toxicity in DBA/2 mouse allografted with mouse P388 cells at >80 mg/kg/day, ip for 9 days", "assay_type": "organism-based", "details": "in vivo, 216 h", "in_short": "as §2"}, "[9]": {"test_system": "P388", "test": "Antitumor activity against mouse P388 cells allografted in ip dosed DBA/2 mouse administered for 9 days", "assay_type": "functional, organism-based", "in_short": "(§3)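 P388 lymphocytic leukemia in DBA/2 mice; one intraperitoneal injection per day for 9 days. […] Injection vehicles were water + alcohol, saline + Tween 80, or aqueous 0.5% citric acid. Some tests were duplicated, and 30-day cures were recorded.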"}, "[10]": {"test_system": "P388", "test": "Antitumor activity against mouse P388 cells allografted in DBA/2 mouse assessed as host survival at 4.4 mg/kg/day, ip for 9 days compound administered through water+alcohol vehicle relative to control", "assay_type": "functional", "details": "route intraperitoneal", "in_short": "as §1"}, "[11]": {"test_system": "Mus musculus", "test": "Toxicity in DBA/2 mouse allografted with mouse P388 cells assessed as change in body weight at 4.4 mg/kg/day, ip for 9 days compound administered through water+alcohol vehicle", "assay_type": "organism-based", "set-up": "route intraperitoneal", "details": "in vivo, 216 h", "in_short": "as §2"}, "[12]": {"test_system": "P388", "test": "Antitumor activity against mouse P388 cells allografted in DBA/2 mouse assessed as host survival at 80 mg/kg/day, ip for 9 days compound administered through water+alcohol+acetone vehicle relative to control", "assay_type": "functional", "details": "route intraperitoneal", "in_short": "as §1"}, "[13]": {"test_system": "P388", "test": "Antitumor activity against mouse P388 cells allografted in DBA/2 mouse assessed as host survival at 20 mg/kg/day, ip for 9 days compound administered through water+alcohol+acetone vehicle relative to control", "assay_type": "functional", "details": "route intraperitoneal", "in_short": "as §1"}, "[14]": {"test_system": "P388", "test": "Antitumor activity against mouse P388 cells allografted in DBA/2 mouse assessed as host survival at 1.9 mg/kg/day, ip for 9 days compound administered through water+alcohol vehicle relative to control", "assay_type": "functional", "details": "route intraperitoneal", "in_short": "as §1"}, "[15]": {"test_system": "Mus musculus", "test": "Toxicity in DBA/2 mouse allografted with mouse P388 cells assessed as change in body weight at 40 mg/kg/day, ip for 9 days compound administered through water+alcohol+acetone vehicle", "assay_type": "organism-based", "set-up": "route intraperitoneal", "details": "in vivo, 216 h", "in_short": "as §2"}, "[16]": {"test_system": "P388", "test": "Antitumor activity against mouse P388 cells allografted in DBA/2 mouse assessed as host survival at 10 mg/kg/day, ip for 9 days compound administered through water+alcohol+acetone vehicle relative to control", "assay_type": "functional", "details": "route intraperitoneal", "in_short": "as §1"}, "[17]": {"test_system": "Mus musculus", "test": "Toxicity in DBA/2 mouse allografted with mouse P388 cells assessed as change in body weight at 20 mg/kg/day, ip for 9 days compound administered through water+alcohol+acetone vehicle", "assay_type": "organism-based", "set-up": "route intraperitoneal", "details": "in vivo, 216 h", "in_short": "as §2"}, "[18]": {"test_system": "Mus musculus", "test": "Toxicity in DBA/2 mouse allografted with mouse P388 cells assessed as change in body weight at 80 mg/kg/day, ip for 9 days compound administered through water+alcohol+acetone vehicle", "assay_type": "organism-based", "set-up": "route intraperitoneal", "details": "in vivo, 216 h", "in_short": "as §2"}, "[19]": {"test_system": "Mus musculus", "test": "Toxicity in DBA/2 mouse allografted with mouse P388 cells assessed as change in body weight at 10 mg/kg/day, ip for 9 days compound administered through water+alcohol+acetone vehicle", "assay_type": "organism-based", "set-up": "route intraperitoneal", "details": "in vivo, 216 h", "in_short": "as §2"}, "[20]": {"test_system": "Mus musculus", "test": "Toxicity in DBA/2 mouse allografted with mouse P388 cells assessed as change in body weight at 1.9 mg/kg/day, ip for 9 days compound administered through water+alcohol vehicle", "assay_type": "organism-based", "set-up": "route intraperitoneal", "details": "in vivo, 216 h", "in_short": "as §2"}, "[21]": {"test_system": "P388", "test": "Antitumor activity against mouse P388 cells allografted in DBA/2 mouse assessed as host survival at 40 mg/kg/day, ip for 9 days compound administered through water+alcohol+acetone vehicle relative to control", "assay_type": "functional", "details": "route intraperitoneal", "in_short": "as §1"}, "[22]": {"test_system": "P388", "test": "Antitumor activity against mouse P388 cells allografted in DBA/2 mouse assessed as host survival at 20 mg/kg/day, ip for 9 days compound administered through water+acetone vehicle relative to control", "assay_type": "functional", "details": "route intraperitoneal", "in_short": "as §1"}, "[23]": {"test_system": "Mus musculus", "test": "Toxicity in DBA/2 mouse allografted with mouse P388 cells assessed as change in body weight at 20 mg/kg/day, ip for 9 days compound administered through water+acetone vehicle", "assay_type": "organism-based", "set-up": "route intraperitoneal", "details": "in vivo, 216 h", "in_short": "as §2"}, "[24]": {"test_system": "P388", "test": "Antitumor activity against mouse P388 cells allografted in DBA/2 mouse at 480 mg/kg/day, ip for 9 days", "assay_type": "functional, organism-based", "in_short": "as §3"}},
  "note": "Active and inactive are the calls of the source. The calls are words filed in the database; no cut-off is given here.",
  "data": [
    {"smiles": "COC(=O)C[C@](O)(CCC(C)C)C(=O)O[C@@H]1C(OC)=C[C@]23CCCN2CCc2cc4c(cc2[C@H]13)OCO4", "note": "[DEOXYHARRINGTONINE]", "values": [
      {"measurement": "Activity", "setting": "[1]", "result": -0.9, "unit": "g"},
      {"measurement": "Activity", "setting": "[2]", "result": 0, "unit": "g"},
      {"measurement": "T/C", "setting": "[3]", "result": 174, "unit": "%"},
      {"measurement": "T/C", "setting": "[4]", "result": 184, "unit": "%"},
      {"measurement": "T/C", "setting": "[5]", "result": 126, "unit": "%"},
      {"measurement": "Activity", "setting": "[6]", "result": 0.8, "unit": "g"}
    ]},
    {"smiles": "C=C(CC(=O)OC)C(=O)O[C@@H]1C(OC)=C[C@]23CCCN2CCc2cc4c(cc2[C@H]13)OCO4", "note": "(single isomer, unassigned) [listing 1 of 2 here]", "values": [
      {"measurement": "Activity", "setting": "[7]", "result": "Toxic"}
    ]},
    {"smiles": "COC1=C[C@]23CCCN2CCc2cc4c(cc2[C@@H]3[C@@H]1OC(=O)[C@@H](O)c1ccccc1)OCO4", "values": [
      {"measurement": "Activity", "setting": "[8]", "result": "Toxic"},
      {"measurement": "Activity", "setting": "[9]", "result": "inactive"}
    ]},
    {"smiles": "COC1=C[C@]23CCCN2CCc2cc4c(cc2[C@@H]3[C@@H]1OC(=O)OCc1ccccc1)OCO4", "values": [
      {"measurement": "Activity", "setting": "[9]", "result": "inactive"}
    ]},
    {"smiles": "COC(=O)/C=C/C(=O)O[C@@H]1C(OC)=C[C@]23CCCN2CCc2cc4c(cc2[C@H]13)OCO4", "values": [
      {"measurement": "T/C", "setting": "[10]", "result": 147, "unit": "%"},
      {"measurement": "Activity", "setting": "[11]", "result": -1.5, "unit": "g"},
      {"measurement": "T/C", "setting": "[12]", "result": 145, "unit": "%"},
      {"measurement": "T/C", "setting": "[13]", "result": 125, "unit": "%"},
      {"measurement": "T/C", "setting": "[14]", "result": 134, "unit": "%"},
      {"measurement": "Activity", "setting": "[15]", "result": -0.9, "unit": "g"},
      {"measurement": "T/C", "setting": "[16]", "result": 136, "unit": "%"},
      {"measurement": "Activity", "setting": "[17]", "result": -1, "unit": "g"},
      {"measurement": "Activity", "setting": "[18]", "result": -0.7, "unit": "g"},
      {"measurement": "Activity", "setting": "[19]", "result": -1.2, "unit": "g"},
      {"measurement": "Activity", "setting": "[20]", "result": 0.5, "unit": "g"},
      {"measurement": "T/C", "setting": "[21]", "result": 134, "unit": "%"}
    ]},
    {"smiles": "CCOC(=O)O[C@@H]1C(OC)=C[C@]23CCCN2CCc2cc4c(cc2[C@H]13)OCO4", "values": [
      {"measurement": "Activity", "setting": "[9]", "result": "inactive"}
    ]},
    {"smiles": "COC(=O)/C(=C/C(=O)O[C@@H]1C(OC)=C[C@]23CCCN2CCc2cc4c(cc2[C@H]13)OCO4)CCC(C)C", "values": [
      {"measurement": "T/C", "setting": "[22]", "result": 131, "unit": "%"},
      {"measurement": "Activity", "setting": "[23]", "result": 0.9, "unit": "g"}
    ]},
    {"smiles": "C=C(CC(=O)OC)C(=O)O[C@@H]1C(OC)=C[C@]23CCCN2CCc2cc4c(cc2[C@H]13)OCO4", "note": "(single isomer, unassigned) [listing 2 of 2 here]", "values": [
      {"measurement": "Activity", "setting": "[24]", "result": "inactive"}
    ]},
    {"smiles": "CCC(C)(OC(=O)OCC(Cl)(Cl)Cl)C(=O)O[C@@H]1C(OC)=C[C@]23CCCN2CCc2cc4c(cc2[C@H]13)OCO4", "note": "(some centres not stated)", "values": [
      {"measurement": "Activity", "setting": "[9]", "result": "inactive"}
    ]}
  ]
}
